Assay results published in ChEMBL document CHEMBL4024779, “Novel Terminal Bipheny-Based Diapophytoene Desaturases (CrtN) Inhibitors as Anti-MRSA/VISR/LRSA Agents with Reduced hERG Activity” (J Med Chem, 2018).
Positions count from the first letter of the chain named. The source made the active and inactive calls. The calls are words filed in the database; no cut-off is given here.

Legend:
[1] = molecular target: T1, 4,4'-diapophytoene desaturase (4,4'-diaponeurosporene-forming) (Staphylococcus aureus (strain Newman), UniProt O07855); test: Inhibition of CrtN in Staphylococcus aureus Newman assessed as reduction in staphyloxanthin levels after 48 hrs by spectrophotometric method-based pigment inhibition assay; parameters: species or system Staphylococcus aureus subsp. aureus str. Newman
T1 sequence (O07855 whole entry): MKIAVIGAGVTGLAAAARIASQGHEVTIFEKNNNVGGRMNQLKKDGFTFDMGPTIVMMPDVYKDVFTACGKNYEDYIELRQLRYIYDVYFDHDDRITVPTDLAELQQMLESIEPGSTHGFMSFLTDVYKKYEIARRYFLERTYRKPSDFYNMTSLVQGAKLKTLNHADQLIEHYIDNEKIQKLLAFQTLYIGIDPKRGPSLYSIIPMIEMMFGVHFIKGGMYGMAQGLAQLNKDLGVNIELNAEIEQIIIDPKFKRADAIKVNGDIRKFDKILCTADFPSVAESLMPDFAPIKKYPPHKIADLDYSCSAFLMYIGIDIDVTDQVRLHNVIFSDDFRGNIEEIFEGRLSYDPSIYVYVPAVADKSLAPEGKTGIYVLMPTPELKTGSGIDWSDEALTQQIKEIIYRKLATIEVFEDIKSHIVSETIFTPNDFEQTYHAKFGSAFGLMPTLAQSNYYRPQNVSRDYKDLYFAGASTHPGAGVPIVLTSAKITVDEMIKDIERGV

[2] = molecular target: T2, 4,4'-diapophytoene desaturase (4,4'-diaponeurosporene-forming) (Staphylococcus aureus (strain MW2), UniProt Q8NUQ6); test: Inhibition of CrtN in methicillin-resistant Staphylococcus aureus USA400 MW2 assessed as reduction in staphyloxanthin levels after 48 hrs by spectrophotometric method-based pigment inhibition assay; parameters: species or system Staphylococcus aureus subsp. aureus MW2
T2 sequence (Q8NUQ6 whole entry): T1 sequence (O07855 whole entry) with R500Q

[3] = Cytotoxicity against HEK293 cells after 43 hrs by Alamar blue dye-based fluorescence assay; format: cell-based; conditions: human
[4] = Aqueous solubility of compound after 24 hrs by HPLC method; format: physicochemical
[5] = molecular target: T1, 4,4'-diapophytoene desaturase (4,4'-diaponeurosporene-forming); test: Inhibition of Staphylococcus aureus Newman 6His-tagged CrtN expressed in Escherichia coli BL21 (DE3)/pET28a::CrtN assessed as reduction in staphyloxanthin levels using diapophytoene as substrate after overnight incubation by spectrophotometric analysis; parameters: species or system Staphylococcus aureus subsp. aureus str. Newman
[6] = system: Liver; test: In-vitro intrinsic clearance in human liver microsomes at 2 uM after 60 mins in presence of NADPH by LC-MS/MS method; format: ADME, microsome; conditions: 1 h
[7] = system: Nannizzia gypsea; test: In vitro antifungal activity against Microsporum gypseum after 7 days by serial dilution method; format: functional; conditions: 168 h
[8] = system: Trichophyton verrucosum; test: In vitro antifungal activity against Trichophyton verrucosum after 7 days by serial dilution method; format: functional; conditions: 168 h
[9] = system: Staphylococcus aureus; test: Antibacterial activity against methicillin-resistant Staphylococcus aureus USA400 MW2 assessed as change in bacterial growth at 0.2 mM […]; format: functional
[10] = system: Staphylococcus aureus; test: In vivo anti-virulence activity against Staphylococcus aureus Newman infected in BALB/c mouse model assessed as reduction in bacterial load in kidneys at 0.4 mg bid for 4.5 days administered intraperitoneally 24 hrs prior to infection by serial dilution method; format: functional, organism-based
Method in brief: (§1)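 Mice (n=10 per group) got 2.3 × 10^7 CFU S. aureus Newman by retro-orbital injection. Compound was given intraperitoneally b.i.d., either 24 h before infection (4.5 d) or 6 h after infection (3.5 d). Mice were sacrificed after 4.5 d and CFU counted in kidneys and hearts. Groups were compared by two-tailed Mann-Whitney test.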

[11] = system: Staphylococcus aureus; test: In vivo anti-virulence activity against Staphylococcus aureus Newman infected in BALB/c mouse model assessed as reduction in bacterial load in heart at 0.4 mg bid for 4.5 days administered intraperitoneally 24 hrs prior to infection by serial dilution method; format: functional, organism-based; method in brief: as §1
[12] = system: Staphylococcus aureus; test: In vivo anti-virulence activity against Staphylococcus aureus Newman infected in BALB/c mouse model assessed as reduction in bacterial load in heart at 0.4 mg bid for 3.5 days administered intraperitoneally 6 hrs post infection by serial dilution method; format: functional, organism-based; method in brief: as §1
[13] = system: Staphylococcus aureus; test: In vivo anti-virulence activity against methicillin-resistant Staphylococcus aureus Mu50 infected in BALB/c mouse model assessed as reduction in bacterial load in kidneys at 0.1 mg bid for 4.5 days administered intraperitoneally 24 hrs prior to infection by serial dilution method; format: functional; parameters: scale not given: the % may be the effect or the level left
Method in brief: (§2)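 Mice (n=10 per group) infected retro-orbitally with S. aureus Mu50 (1.1 × 10^9 or 1.3 × 10^9 CFU) or NRS271 (2.3 × 10^8 CFU). Compound given i.p. b.i.d., either 6 h after infection for 3.5 d or 24 h before infection for 4.5 d. Mice killed after 4.5 d; log10 CFU per organ counted in kidneys and hearts. Two-tailed Mann−Whitney test.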

[14] = system: Staphylococcus aureus; test: In vivo anti-virulence activity against methicillin-resistant Staphylococcus aureus Mu50 infected in BALB/c mouse model assessed as reduction in bacterial load in heart at 0.1 mg bid for 3.5 days administered intraperitoneally 6 hrs post infection by serial dilution method; format: functional; parameters: scale not given: the % may be the effect or the level left
Method in brief: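 Mice were challenged with 1.3 × 10^9 CFU Mu50. Compound was given intraperitoneally, either 24 h before or 6 h after infection. Log10 CFU was counted in kidneys and hearts.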

[15] = system: Staphylococcus aureus; test: In vivo anti-virulence activity against methicillin-resistant Staphylococcus aureus NRS271 infected in BALB/c mouse model assessed as reduction in bacterial load in kidneys at 0.1 mg bid for 4.5 days administered intraperitoneally 24 hrs prior to infection by serial dilution method; format: functional; parameters: scale not given: the % may be the effect or the level left; method in brief: as §2
[16] = system: Staphylococcus aureus; test: In vivo anti-virulence activity against methicillin-resistant Staphylococcus aureus NRS271 infected in BALB/c mouse model assessed as reduction in bacterial load in kidneys at 0.4 mg bid for 3.5 days administered intraperitoneally 6 hrs post infection by serial dilution method; format: functional; parameters: scale not given: the % may be the effect or the level left; method in brief: as §2
[17] = system: Staphylococcus aureus; test: In vivo anti-virulence activity against methicillin-resistant Staphylococcus aureus NRS271 infected in BALB/c mouse model assessed as reduction in bacterial load in heart at 0.4 mg bid for 4.5 days administered intraperitoneally 24 hrs prior to infection by serial dilution method; format: functional; parameters: scale not given: the % may be the effect or the level left; method in brief: as §2
[18] = system: Staphylococcus aureus; test: In vivo anti-virulence activity against methicillin-resistant Staphylococcus aureus NRS271 infected in BALB/c mouse model assessed as reduction in bacterial load in heart at 0.4 mg bid for 3.5 days administered intraperitoneally 6 hrs post infection by serial dilution method; format: functional; parameters: scale not given: the % may be the effect or the level left; method in brief: as §2
[19] = system: Staphylococcus aureus; test: Antibacterial activity against Staphylococcus aureus Newman derived after 12 passage by broth dilution method; format: functional

SMILES	IC50 [1]	IC50 [2]	CC50 at 43 h [3]	solubility at 24 h [4]	IC50 [5]	CLH [6]	MIC80 [7]	MIC80 [8]	Activity [9]	Activity [10]	Activity [11]	Activity [12]	Activity [13]	Activity [14]	Activity [15]	Activity [16]	Activity [17]	Activity [18]	IC90 [19]
CN(C/C=C/c1ccc(-c2ccccc2)cc1)Cc1coc2ccccc12.Cl	2 nM	7.9 nM	48100 nM	200 µg/mL	400 nM	1230 µL/min/mg	32 µg/mL	> 64 µg/mL	inactive	Active	Active	Active	>95%	>95%	>95%	>95%	>95%	>95%	1.8 nM
CN(C/C=C/c1ccc(-c2ccccc2)cc1)Cc1cccc2cc[nH]c12.Cl	3.3 nM	8 nM	26500 nM	200 µg/mL	200 nM	20 µL/min/mg	> 64 µg/mL	> 64 µg/mL	inactive	inactive	inactive	inactive	>95%	>95%	>95%	>95%	>95%	>95%	2.6 nM
